# Measured values as given in ChEMBL document CHEMBL1122046, “Quaternary heterocyclylamino beta-lactams: a generic alternative to the classical acylamino side chain” (1982).
# Key:
# Escherichia coli = assay: MIC against aerobic organism Escherichia coli strain 2891; type: functional; conditions: Escherichia coli; read-out: MIC
# Summary of the method: (§1)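 Agar-dilution MIC in µg/mL against aerobic bacterial strains on tryptocase soy agar, with inoculum applied as spots. Most series used 10^5 cfu per spot, and a later series used 10^4 cfu per spot. In some tables, footnoted strains were instead tested on Mueller-Hinton or nutrient agar. β-Lactamase-producing strains are flagged.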
# Klebsiella aerogenes = assay: Minimum inhibitory concentration against aerobic organism Enterobacter aerogenes strain 2828; type: functional; summary of the method: as §1
# Enterobacter cloacae [1] = assay: Minimum inhibitory concentration against aerobic organism Enterobacter cloacae strain 2646; type: functional; conditions: Enterobacter cloacae; read-out: MIC; summary of the method: as §1
# Klebsiella pneumoniae [2] = assay: Minimum inhibitory concentration against aerobic organism Klebsiella pneumoniae strain 4005; type: functional; summary of the method: as §1
# Morganella morganii [3] = assay: Minimum inhibitory concentration against aerobic organism Morganella morganii strain 2833; type: functional; conditions: Morganella morganii; read-out: MIC; summary of the method: as §1
# Pseudomonas aeruginosa [4] = assay: Minimum inhibitory concentration against aerobic organism Pseudomonas aeruginosa strain 2835; type: functional; summary of the method: as §1
# Proteus mirabilis = assay: Minimum inhibitory concentration against aerobic organism Proteus mirabilis strain 2830; type: functional; conditions: Proteus mirabilis; read-out: MIC; summary of the method: as §1
# Proteus vulgaris = assay: Minimum inhibitory concentration against aerobic organism Proteus vulgaris strain 2829; type: functional; conditions: Proteus vulgaris; read-out: MIC; summary of the method: as §1
# Salmonella [5] = assay: Minimum inhibitory concentration against aerobic organism Salmonella strain 3860; type: functional; summary of the method: as §1
# Staphylococcus aureus [6] = assay: Minimum inhibitory concentration against aerobic organism Staphylococcus aureus strain 2865; type: functional; summary of the method: as §1
# Staphylococcus aureus [7] = assay: Minimum inhibitory concentration against aerobic organism Staphylococcus aureus strain 2868; type: functional; conditions: Staphylococcus aureus; read-out: MIC; summary of the method: as §1
# Enterococcus faecalis [8] = assay: Minimum inhibitory concentration against aerobic organism Streptococcus faecalis strain 2864; type: functional; summary of the method: as §1
# Enterobacter cloacae [9] = assay: Minimum inhibitory concentration against aerobic organism Enterobacter cloacae 2646; type: functional; summary of the method: as §1
# Enterococcus faecalis [10] = assay: Minimum inhibitory concentration against aerobic organisms Streptococcus faecalis strain 2864; type: functional; summary of the method: as §1
# Salmonella [11] = assay: Inhibition zone diameter against aerobic organism Salmonella strain 826
# Klebsiella = assay: Inhibition zone diameter against aerobic organism Klebsiella species strain 2921
# Serratia marcescens = assay: Inhibition zone diameter against aerobic organism Serratia marcescenes strain 2855
# Staphylococcus aureus [12] = assay: Inhibition zone diameter against aerobic organism Staphylococcus aureus strain 2314
# Pseudomonas aeruginosa [13] = assay: Inhibition zone diameter against aerobic organism Pseudomonas aeruginosa strain 3350
# Streptococcus pyogenes = assay: Inhibition zone diameter against aerobic organism Streptococcus pyogenes strain 2874
# Morganella morganii [14] = assay: Disk zone diameter (25 ug/disk) against aerobic organism Morganella morganii strain 2834
# Klebsiella pneumoniae [15] = assay: Minimum inhibitory concentration against aerobic organism Klebsiella pneumoniae strain 2882; type: functional; conditions: Klebsiella pneumoniae; read-out: MIC; summary of the method: as §1
# [16] = Minimum inhibitory concentration against aerobic organism Salmonella schottmuelleri strain 2837; type: functional; conditions: Salmonella; read-out: MIC; summary of the method: as §1
# Shigella = assay: Minimum inhibitory concentration against aerobic organism Shigella species strain 2880; type: functional; conditions: Shigella; read-out: MIC; summary of the method: as §1
compound,measurement,setting,value
O=C([O-])C1=C(C[n+]2ccccc2)CS[C@@H]2[C@H]([N-]c3cc[n+](Cc4ccccc4)cc3)C(=O)N12,MIC,Escherichia coli,< 0.06 µg/mL
same,MIC,Klebsiella aerogenes,2 µg/mL
same,MIC,Enterobacter cloacae [1],0.125 µg/mL
same,MIC,Klebsiella pneumoniae [2],32 µg/mL
same,MIC,Morganella morganii [3],> 128 µg/mL
same,MIC,Pseudomonas aeruginosa [4],64 µg/mL
same,MIC,Proteus mirabilis,> 128 µg/mL
same,MIC,Proteus vulgaris,0.25 µg/mL
same,MIC,Salmonella [5],2 µg/mL
same,MIC,Staphylococcus aureus [6],0.125 µg/mL
same,MIC,Staphylococcus aureus [7],0.5 µg/mL
same,MIC,Enterococcus faecalis [8],128 µg/mL
O=C([O-])C1=C(CSc2cc[n+](Cc3ccccc3)cc2)CS[C@@H]2[C@H]([N-]c3cc[n+](Cc4ccccc4)cc3)C(=O)N12,MIC,Escherichia coli,< 0.06 µg/mL
same,MIC,Klebsiella aerogenes,1 µg/mL
same,MIC,Enterobacter cloacae [1],< 0.06 µg/mL
same,MIC,Klebsiella pneumoniae [2],32 µg/mL
same,MIC,Morganella morganii [3],> 128 µg/mL
same,MIC,Pseudomonas aeruginosa [4],> 128 µg/mL
same,MIC,Proteus mirabilis,128 µg/mL
same,MIC,Proteus vulgaris,< 0.06 µg/mL
same,MIC,Salmonella [5],4 µg/mL
same,MIC,Staphylococcus aureus [6],< 0.06 µg/mL
same,MIC,Staphylococcus aureus [7],0.25 µg/mL
same,MIC,Enterococcus faecalis [8],64 µg/mL
CC(=O)OCC1=C(C(=O)[O-])N2C(=O)[C@@H](Nc3cc[n+](COCc4ccc([N+](=O)[O-])cc4)cc3)[C@H]2SC1,MIC,Escherichia coli,1 µg/mL
same,MIC,Klebsiella aerogenes,> 128 µg/mL
same,MIC,Enterobacter cloacae [1],64 µg/mL
same,MIC,Klebsiella pneumoniae [2],128 µg/mL
same,MIC,Morganella morganii [3],> 128 µg/mL
same,MIC,Pseudomonas aeruginosa [4],> 128 µg/mL
same,MIC,Proteus mirabilis,> 128 µg/mL
same,MIC,Proteus vulgaris,1 µg/mL
same,MIC,Salmonella [5],128 µg/mL
same,MIC,Staphylococcus aureus [6],2 µg/mL
same,MIC,Staphylococcus aureus [7],8 µg/mL
same,MIC,Enterococcus faecalis [8],> 128 µg/mL
[N-]=[N+]=NCC1=C(C(=O)[O-])N2C(=O)[C@@H](Nc3cc[n+](Cc4ccccc4)cc3)[C@H]2SC1,MIC,Escherichia coli,0.25 µg/mL
same,MIC,Klebsiella aerogenes,8 µg/mL
same,MIC,Enterobacter cloacae [1],1 µg/mL
same,MIC,Klebsiella pneumoniae [2],64 µg/mL
same,MIC,Morganella morganii [3],> 128 µg/mL
same,MIC,Pseudomonas aeruginosa [4],> 128 µg/mL
same,MIC,Proteus mirabilis,> 128 µg/mL
same,MIC,Proteus vulgaris,< 0.06 µg/mL
same,MIC,Salmonella [5],1 µg/mL
same,MIC,Staphylococcus aureus [6],0.5 µg/mL
same,MIC,Staphylococcus aureus [7],2 µg/mL
same,MIC,Enterococcus faecalis [8],> 128 µg/mL
Cc1nnc(SCC2=C(C(=O)[O-])N3C(=O)[C@@H](Nc4cc[n+](COCC(Cl)(Cl)Cl)cc4C(=O)[O-])[C@H]3SC2)s1.[Na+],MIC,Escherichia coli,128 µg/mL
same,MIC,Klebsiella aerogenes,> 128 µg/mL
same,MIC,Enterobacter cloacae [1],> 128 µg/mL
same,MIC,Klebsiella pneumoniae [2],> 128 µg/mL
same,MIC,Morganella morganii [3],> 128 µg/mL
same,MIC,Pseudomonas aeruginosa [4],> 128 µg/mL
same,MIC,Proteus mirabilis,> 128 µg/mL
same,MIC,Proteus vulgaris,16 µg/mL
same,MIC,Salmonella [5],> 128 µg/mL
same,MIC,Staphylococcus aureus [6],64 µg/mL
same,MIC,Staphylococcus aureus [7],> 128 µg/mL
same,MIC,Enterococcus faecalis [8],> 128 µg/mL
CC(=O)OCC1=C(C(=O)O)N2C(=O)[C@@H](NC(=O)Cc3cccs3)[C@H]2SC1 [CEPHALOTHIN],MIC,Escherichia coli,> 128 µg/mL
same,MIC,Klebsiella aerogenes,32 µg/mL
same,MIC,Enterobacter cloacae [9],> 128 µg/mL
same,MIC,Klebsiella pneumoniae [2],0.25 µg/mL
same,MIC,Morganella morganii [3],> 128 µg/mL
same,MIC,Pseudomonas aeruginosa [4],> 128 µg/mL
same,MIC,Proteus mirabilis,32 µg/mL
same,MIC,Proteus vulgaris,128 µg/mL
same,MIC,Salmonella [5],2 µg/mL
same,MIC,Staphylococcus aureus [6],0.015 µg/mL
same,MIC,Staphylococcus aureus [7],0.06 µg/mL
same,MIC,Enterococcus faecalis [10],8 µg/mL
Cn1nnnc1SCC1=C(C(=O)[O-])N2C(=O)[C@@H](Nc3cc[n+](COCC(Cl)(Cl)Cl)cc3C(=O)OC(C)(C)C)[C@H]2SC1,MIC,Escherichia coli,128 µg/mL
same,MIC,Klebsiella aerogenes,> 128 µg/mL
same,MIC,Enterobacter cloacae [1],> 128 µg/mL
same,MIC,Klebsiella pneumoniae [2],> 128 µg/mL
same,MIC,Morganella morganii [3],> 128 µg/mL
same,MIC,Pseudomonas aeruginosa [4],> 128 µg/mL
same,MIC,Proteus mirabilis,> 128 µg/mL
same,MIC,Proteus vulgaris,> 128 µg/mL
same,MIC,Salmonella [5],> 128 µg/mL
same,MIC,Staphylococcus aureus [6],128 µg/mL
same,MIC,Staphylococcus aureus [7],> 128 µg/mL
same,MIC,Enterococcus faecalis [8],> 128 µg/mL
O=C([O-])C1=C(CO)CS[C@@H]2[C@H](Nc3cc[n+](Cc4ccccc4)cc3)C(=O)N12,MIC,Escherichia coli,0.5 µg/mL
same,MIC,Klebsiella aerogenes,128 µg/mL
same,MIC,Enterobacter cloacae [1],1 µg/mL
same,MIC,Klebsiella pneumoniae [2],> 128 µg/mL
same,MIC,Morganella morganii [3],> 128 µg/mL
same,MIC,Pseudomonas aeruginosa [4],> 128 µg/mL
same,MIC,Proteus mirabilis,> 128 µg/mL
same,MIC,Proteus vulgaris,< 0.06 µg/mL
same,MIC,Salmonella [5],> 128 µg/mL
same,MIC,Staphylococcus aureus [6],0.5 µg/mL
same,MIC,Staphylococcus aureus [7],16 µg/mL
same,MIC,Enterococcus faecalis [8],> 128 µg/mL
CC(O)[C@H]1C(=O)N2C(C(=O)O)=C(SCCNC3=NCCC3)C[C@H]12 (stereo partly drawn),zone diameter,Salmonella [11],28 mm
same,zone diameter,Klebsiella,24 mm
same,zone diameter,Serratia marcescens,25.5 mm
same,zone diameter,Staphylococcus aureus [12],38 mm
same,zone diameter,Pseudomonas aeruginosa [13],25.5 mm
same,zone diameter,Streptococcus pyogenes,40 mm
CC(O)[C@H]1C(=O)N2C(C(=O)[O-])=C(SCCNc3cc[n+](C)cc3)C[C@H]12 (stereo partly drawn),zone diameter,Salmonella [11],28 mm
same,zone diameter,Klebsiella,27 mm
same,zone diameter,Serratia marcescens,26.5 mm
same,zone diameter,Staphylococcus aureus [12],42 mm
same,zone diameter,Pseudomonas aeruginosa [13],24.5 mm
same,zone diameter,Streptococcus pyogenes,37.5 mm
same,zone diameter,Morganella morganii [14],26 mm
CC1(C)S[C@@H]2[C@H](NC=[N+]3CCCCCC3)C(=O)N2[C@H]1C(=O)[O-],MIC,Escherichia coli,12.5 µg/mL
same,MIC,Klebsiella aerogenes,64 µg/mL
same,MIC,Klebsiella pneumoniae [15],100 µg/mL
same,MIC,Klebsiella pneumoniae [2],16 µg/mL
same,MIC,Morganella morganii [3],> 128 µg/mL
same,MIC,Pseudomonas aeruginosa [4],> 128 µg/mL
same,MIC,Proteus mirabilis,> 128 µg/mL
same,MIC,Proteus vulgaris,0.5 µg/mL
same,MIC,[16],12.5 µg/mL
same,MIC,Salmonella [5],0.125 µg/mL
same,MIC,Staphylococcus aureus [6],8 µg/mL
same,MIC,Staphylococcus aureus [7],> 100 µg/mL
same,MIC,Enterococcus faecalis [8],> 100 µg/mL
same,MIC,Shigella,12.5 µg/mL
